Assay results as given in ChEMBL document CHEMBL3244396, “Synthesis and antileukemic activity of 5-substituted 2,3-dihydro-6,7-bis(hydroxymethyl)-1H-pyrrolizine diesters” (J Med Chem, 1977).

Key:
Mus musculus [1] = experiment: Toxicity in male CDF1 mouse allografted with mouse P388 cells assessed as animal survival at 100 mg/kg, ip administered daily for 9 days as saline with Tween-80 solution starting 24 hrs after tumor inoculation; assay type: organism-based; design: dose 100 mg/kg, route intraperitoneal; details: in vivo
Summary of the method: (§1)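 P-388 leukemia ascitic fluid implanted ip. Compound dosed ip in saline with Tween-80 vehicle, once daily for nine doses from 24 h after tumor inoculation. Acute toxicity scored as toxicity-day survivors per group. Survival was followed up to 30 days, with 30-day survival counted as "cure". Follows NCI screening protocols.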

P388 [2] = experiment: Antitumor activity against mouse P388 cells allografted in female CDF1 mouse assessed as disease cures by measuring 30-days host survival at 400 mg/kg, ip administered daily for 9 days as saline with Tween-80 solution starting 24 hrs after tumor inoculation relative to control; assay type: functional; details: route intraperitoneal
Summary of the method: (§2)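 P388 ascitic cell inoculum given ip to CDF1 mice of the sex in each line. Nine daily ip doses in saline with Tween-80 as vehicle, starting 24 h after inoculation. Median survival time expressed as %T/C (>125 significant); "cure" defined as 30-day survival.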

P388 [3] = experiment: Antitumor activity against mouse P388 cells allografted in female CDF1 mouse assessed as disease cures by measuring 30-days host survival at 200 mg/kg, ip administered daily for 9 days as saline with Tween-80 solution starting 24 hrs after tumor inoculation relative to control; assay type: functional; details: route intraperitoneal; summary of the method: as §2
P388 [4] = experiment: Antitumor activity against mouse P388 cells allografted in female CDF1 mouse assessed as disease cures by measuring 30-days host survival at 100 mg/kg, ip administered daily for 9 days as saline with Tween-80 solution starting 24 hrs after tumor inoculation relative to control; assay type: functional; details: route intraperitoneal; summary of the method: as §2
P388 [5] = experiment: Antitumor activity against mouse P388 cells allografted in female CDF1 mouse assessed as disease cures by measuring 30-days host survival at 50 mg/kg, ip administered daily for 9 days as saline with Tween-80 solution starting 24 hrs after tumor inoculation relative to control; assay type: functional; details: route intraperitoneal; summary of the method: as §2
P388 [6] = experiment: Antitumor activity against mouse P388 cells allografted in female CDF1 mouse assessed as disease cures by measuring 30-days host survival at 25 mg/kg, ip administered daily for 9 days as saline with Tween-80 solution starting 24 hrs after tumor inoculation relative to control; assay type: functional; details: route intraperitoneal; summary of the method: as §2
P388 [7] = experiment: Antitumor activity against mouse P388 cells allografted in male CDF1 mouse assessed as disease cures by measuring 30-days host survival at 50 mg/kg, ip administered daily for 9 days as saline with Tween-80 solution starting 24 hrs after tumor inoculation relative to control; assay type: functional; details: route intraperitoneal; summary of the method: as §2
P388 [8] = experiment: Antitumor activity against mouse P388 cells allografted in male CDF1 mouse assessed as disease cures by measuring 30-days host survival at 25 mg/kg, ip administered daily for 9 days as saline with Tween-80 solution starting 24 hrs after tumor inoculation relative to control; assay type: functional; details: route intraperitoneal; summary of the method: as §2
P388 [9] = experiment: Antitumor activity against mouse P388 cells allografted in male CDF1 mouse assessed as disease cures by measuring 30-days host survival at 100 mg/kg, ip administered daily for 9 days as saline with Tween-80 solution starting 24 hrs after tumor inoculation relative to control; assay type: functional; details: route intraperitoneal; summary of the method: as §2
P388 [10] = experiment: Antitumor activity against mouse P388 cells allografted in female CDF1 mouse assessed as change in body weight at 400 mg/kg, ip administered daily for 9 days as saline with Tween-80 solution starting 24 hrs after tumor inoculation; assay type: functional; details: route intraperitoneal
Summary of the method: (§3)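 Ascitic fluid carrying P388 cells was inoculated ip. Compound was given ip in nine daily doses, starting 24 h after inoculation, in Klucel (hydroxypropylcellulose) suspension or in saline with Tween-80. Body-weight difference (treated minus control) was recorded on day 5. Survival was scored as %T/C of median survival time, and 30-day survival counted as cure.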

P388 [11] = experiment: Antitumor activity against mouse P388 cells allografted in female CDF1 mouse assessed as change in body weight at 200 mg/kg, ip administered daily for 9 days as saline with Tween-80 solution starting 24 hrs after tumor inoculation; assay type: functional; details: route intraperitoneal; summary of the method: as §3
P388 [12] = experiment: Antitumor activity against mouse P388 cells allografted in female CDF1 mouse assessed as change in body weight at 100 mg/kg, ip administered daily for 9 days as saline with Tween-80 solution starting 24 hrs after tumor inoculation; assay type: functional; details: route intraperitoneal; summary of the method: as §3
P388 [13] = experiment: Antitumor activity against mouse P388 cells allografted in female CDF1 mouse assessed as change in body weight at 50 mg/kg, ip administered daily for 9 days as saline with Tween-80 solution starting 24 hrs after tumor inoculation; assay type: functional; details: route intraperitoneal; summary of the method: as §3
P388 [14] = experiment: Antitumor activity against mouse P388 cells allografted in female CDF1 mouse assessed as change in body weight at 25 mg/kg, ip administered daily for 9 days as saline with Tween-80 solution starting 24 hrs after tumor inoculation; assay type: functional; details: route intraperitoneal; summary of the method: as §3
P388 [15] = experiment: Antitumor activity against mouse P388 cells allografted in male CDF1 mouse assessed as change in body weight at 50 mg/kg, ip administered daily for 9 days as saline with Tween-80 solution starting 24 hrs after tumor inoculation; assay type: functional; details: route intraperitoneal; summary of the method: as §3
P388 [16] = experiment: Antitumor activity against mouse P388 cells allografted in male CDF1 mouse assessed as change in body weight at 25 mg/kg, ip administered daily for 9 days as saline with Tween-80 solution starting 24 hrs after tumor inoculation; assay type: functional; details: route intraperitoneal; summary of the method: as §3
P388 [17] = experiment: Antitumor activity against mouse P388 cells allografted in male CDF1 mouse assessed as change in body weight at 100 mg/kg, ip administered daily for 9 days as saline with Tween-80 solution starting 24 hrs after tumor inoculation; assay type: functional; details: route intraperitoneal; summary of the method: as §3
Mus musculus [18] = experiment: Toxicity in female CDF1 mouse allografted with mouse P388 cells assessed as animal survival at 200 mg/kg, ip administered daily for 9 days as saline with Tween-80 solution starting 24 hrs after tumor inoculation; assay type: organism-based; design: dose 200 mg/kg, route intraperitoneal; details: in vivo; summary of the method: as §1
Mus musculus [19] = experiment: Toxicity in female CDF1 mouse allografted with mouse P388 cells assessed as animal survival at 100 mg/kg, ip administered daily for 9 days as saline with Tween-80 solution starting 24 hrs after tumor inoculation; assay type: organism-based; design: dose 100 mg/kg, route intraperitoneal; details: in vivo; summary of the method: as §1
Mus musculus [20] = experiment: Toxicity in female CDF1 mouse allografted with mouse P388 cells assessed as animal survival at 50 mg/kg, ip administered daily for 9 days as saline with Tween-80 solution starting 24 hrs after tumor inoculation; assay type: organism-based; design: dose 50 mg/kg, route intraperitoneal; details: in vivo; summary of the method: as §1
Mus musculus [21] = experiment: Toxicity in female CDF1 mouse allografted with mouse P388 cells assessed as animal survival at 25 mg/kg, ip administered daily for 9 days as saline with Tween-80 solution starting 24 hrs after tumor inoculation; assay type: organism-based; design: dose 25 mg/kg, route intraperitoneal; details: in vivo; summary of the method: as §1
Mus musculus [22] = experiment: Toxicity in male CDF1 mouse allografted with mouse P388 cells assessed as animal survival at 50 mg/kg, ip administered daily for 9 days as saline with Tween-80 solution starting 24 hrs after tumor inoculation; assay type: organism-based; design: dose 50 mg/kg, route intraperitoneal; details: in vivo; summary of the method: as §1

In the case of `CCCCNC(=O)OCc1c(COC(=O)NCCCC)c(-c2ccc(Cl)c(Cl)c2)n2c1CCC2`, the Activity (Mus musculus [1]) is reported as “Non-toxic”, the T/C (P388 [2]) is reported as 84% and the T/C (P388 [3]) is reported as 163%. For the same molecule, the T/C (P388 [4]) was 181%, the T/C (P388 [5]) was 171% and the T/C (P388 [6]) was 159%. The T/C (P388 [7]) was 137%, the T/C (P388 [8]) was 138% and the T/C (P388 [9]) was 160%. The Activity (P388 [10]) was -3.6 g, the Activity (P388 [11]) was -3.2 g and the Activity (P388 [12]) was -2 g. The Activity (P388 [13]) was -1.9 g, the Activity (P388 [14]) was -1.2 g and the Activity (P388 [15]) was -1.1 g. For the same molecule, the Activity (P388 [16]) was -1.9 g, the Activity (P388 [17]) was -0.4 g and the Activity (Mus musculus [18]) was “Non-toxic”. For the same molecule, the Activity (Mus musculus [19]) was “Non-toxic”, the Activity (Mus musculus [20]) was “Non-toxic” and the Activity (Mus musculus [21]) was “Non-toxic”. For the same molecule, the Activity (Mus musculus [22]) was “Non-toxic”.
